Measurements: publication PMC4167792 (Analytical biochemistry, 2013)
Several values for one entry are separate records, joined by “and”; a condition that tells them apart may be missing. Identical values can stand only once.

Key:
SIRT6 protein = SIRT6 protein (Gallus gallus, UniProt A0A8V1A309); experiment: Frontal affinity chromatography on the SIRT6-OT column; assay type: binding, chicken; settings: for Kd: SIRT6-OT column, ammonium acetate 10 mM pH 7.4:methanol 90:10, 0.2 mM NAD+, non-linear regression
SIRT6 = experiment: Histone deacetylation assay by mass spectrometry on SIRT6-coated magnetic beads; assay type: biochemical, chicken; settings: 10 μM of each compound, H3K9Ac peptide, 0.2 mM NAD+, 4 h at 37°C
Summary of the method: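 SIRT6 was coupled by its C-terminus to amine-terminated magnetic beads (1 μm). Beads were incubated in 50 μL of 50 mM Tris-HCl pH 8.0, 150 mM NaCl, 1 mM DTT with 5 μg of H3K9Ac peptide (residues 1–21). p-Aminohippuric acid was added as internal standard. The supernatant, taken after magnetic separation, was run on C18 LC-ESI-MS, positive-ion SIM at m/z 922.4 (acetylated) and 908.4 (deacetylated).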

[1] = test system: quercetin binding site of SIRT6; experiment: Frontal displacement chromatography of quercetin on the SIRT6-OT column; design: species or system chicken; settings: 10 μM polyphenol in mobile phase in the presence of 5 μM quercetin
Summary of the method: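 Full-length chicken SIRT6, expressed in E. coli as a GST fusion, thrombin-cleaved and purified by size exclusion. Coupled inside an open tubular capillary (30 cm × 100 μm i.d.) with EDC/Sulfo-NHS in 100 mM MES pH 5.5, 18 h at 4°C. Frontal runs at room temperature, 0.05 mL min^-1, in 10 mM ammonium acetate pH 7.4:methanol (90:10) with 0.2 mM NAD⁺. ESI-MS detection; retention-volume shift recorded.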

SMILES | Kd (SIRT6 protein) | % inhibition of deacetylation relative to control (SIRT6) [%] | displacement of quercetin (change in retention) [1] [min] | fold decrease in affinity for the SIRT6 protein (SIRT6 protein; naringenin vs apigenin (saturation of the C ring double bond)) [fold] | breakthrough volume (SIRT6 protein; 2 μM quercetin on SIRT6-OT column) [mL] | midpoint of the breakthrough curve (SIRT6 protein; 2 μM quercetin on SIRT6-OT column, 0.05 mL/min) [min]
O=c1cc(-c2ccc(O)cc2)oc2cc(O)cc(O)c12 [Apigenin] | 1.9 µM and 1.92 µM | 39.0 ± 5.9 | – | – | – | –
O=c1c(O)c(-c2ccc(O)cc2)oc2cc(O)cc(O)c12 [Kaempferol] | 3.88 ± 0.57 µM | 48.6 ± 6.0 | – | – | – | –
O=c1cc(-c2ccc(O)c(O)c2)oc2cc(O)cc(O)c12 [Luteolin] | 1.78 ± 0.64 µM | 53.7 ± 17.7 | 38.1 | – | – | –
O=C1C[C@@H](c2ccc(O)cc2)Oc2cc(O)cc(O)c21 [Naringenin] | 6.6 µM and 6.62 µM | 31.0 ± 5.3 | – | 3 | – | –
O=c1c(O)c(-c2ccc(O)c(O)c2)oc2cc(O)cc(O)c12 [Quercetin] | 4.09 ± 2.26 µM | 46.6 ± 2.3 | – | – | 5.25 | 105
O=c1cc(-c2ccc(O)cc2)oc2c([C@@H]3O[C@H](CO)[C@@H](O)[C@H](O)[C@H]3O)c(O)cc(O)c12 [Vitexin] | 15.3 µM | 24.9 ± 0.9 | 16.5 | – | – | –
O=c1c(-c2ccc(O)cc2)coc2cc(O)cc(O)c12 [genistein, Genistein] | – | – | 2.5 | – | – | –
